Assay results of several laboratories.
KIT D816V: Mast/stem cell growth factor receptor Kit (KIT, Homo sapiens, UniProt P10721, D816V)
KIT autoinhibited: Mast/stem cell growth factor receptor Kit, autoinhibited (KIT, Homo sapiens, UniProt P10721)
KIT V559D/V654A: Mast/stem cell growth factor receptor Kit (KIT, Homo sapiens, UniProt P10721, V559D/V654A)
KIT L576P: Mast/stem cell growth factor receptor Kit (KIT, Homo sapiens, UniProt P10721, L576P)
KIT: Mast/stem cell growth factor receptor Kit (KIT, Homo sapiens, UniProt P10721)
KIT A829P: Mast/stem cell growth factor receptor Kit (KIT, Homo sapiens, UniProt P10721, A829P)
KIT V559D: Mast/stem cell growth factor receptor Kit (KIT, Homo sapiens, UniProt P10721, V559D)
KIT D816H: Mast/stem cell growth factor receptor Kit (KIT, Homo sapiens, UniProt P10721, D816H)

SMILES | target | assay | conditions | remaining binding [%]
O=C(c1ccc(Nc2ncc(Cl)c(-c3cc4ccccc4s3)n2)cc1)N1CCC(N2CCCC2)CC1 | KIT D816V | binding, competition with immobilised ligand | 1 µM | 13
O=C(NCC1CCOCC1)c1n[nH]cc1NC(=O)c1c(F)cccc1F | KIT autoinhibited | binding, competition with immobilised ligand | 1 µM | 100
C[C@@H](c1ccc(-n2cnc3c(N)ncnc32)cc1)N1CCc2nn(C)c(Cc3ccccc3)c2C1=O | KIT V559D/V654A | binding, competition with immobilised ligand | 0.1 µM | 78
O=C(c1ccc(Nc2ncc(Cl)c(-c3ccc(Cl)s3)n2)cc1)N1CCC(N2CCCC2)CC1 | KIT autoinhibited | binding, competition with immobilised ligand | 1 µM | 7.2
CN(CCCC(F)(F)F)c1nccc(-c2cnn3ncccc23)n1 | KIT autoinhibited | binding | 1 µM | 100
CN1CCN(c2ccc(Nc3nccc(-c4ccccc4)n3)cc2C(F)(F)F)CC1 | KIT L576P | binding | 10 µM | 0.45
N#Cc1ccccc1CSc1nnc2c(n1)[nH]c1ccccc12 | KIT | binding, competition with immobilised ligand | 10 µM | 100
CN1CCN(c2ccc(Nc3nccc(-c4cccc([N+](=O)[O-])c4)n3)cc2C(F)(F)F)CC1 | KIT D816V | binding | 10 µM | 1.1
C=CC(=O)N1CCC(C(=O)NCC(=O)N2CCN(c3nc(-c4cnc(N)nc4C(F)F)nc(N4CCOCC4)n3)CC2)CC1 | KIT L576P | binding, competition with immobilised ligand | 1 µM | 53
C[C@@H]1CCN(c2nccc(-c3cnn4ncccc34)n2)C1 | KIT | binding | 1 µM | 100
O=C(Nc1c[nH]nc1C(=O)NC1CCNCC1)c1cc(F)cc(F)c1 | KIT D816V | binding, competition with immobilised ligand | 1 µM | 100
CN(C)c1nccc(-c2cnn3ncccc23)n1 | KIT autoinhibited | binding | 1 µM | 88
O=C(c1ccc(Nc2nccc(-c3cc4ccccc4s3)n2)cc1)N1CCC(N2CCCC2)CC1 | KIT A829P | binding, competition with immobilised ligand | 1 µM | 31
O=C(N1CCS(=O)(=O)CC1)N1C[C@H](c2ccc(OC(F)(F)F)cc2)C[C@H](c2nc(C3CC3)no2)C1 | KIT A829P | cell-free assay, competition with immobilised ligand | 1 µM | 100
Cc1cnc(Nc2ccc(C(=O)N3CCC(N4CCCC4)CC3)cc2)nc1-c1cc2ccccc2s1 | KIT autoinhibited | binding, competition with immobilised ligand | 1 µM | 22
COc1cnc(Nc2cccc(S(N)(=O)=O)c2)nc1N1CCN(c2ccccc2)CC1 | KIT L576P | binding, competition with immobilised ligand | 1 µM | 80
Cc1c(C(=O)O)cc(-c2ccc(C3CCNCC3)cc2)c2ccc(-c3ccc(C(F)(F)F)cc3)cc12 | KIT V559D | binding, competition with immobilised ligand | 1 µM | 100
CCN1CCN(Cc2ccc(C(=O)Nc3ccc(C)c(Oc4ccc5c(c4)CC(=O)N5)c3)cc2C(F)(F)F)CC1 | KIT | binding, competition with immobilised ligand | 1 µM | 0.85

SMILES | target | assay | conditions | remaining binding [%]
CNC(=O)[C@@H]1CC[C@@H](n2c(-c3ccc4cnccc4c3)nc3ccc(C(=O)NCc4cccc(C(N)=O)c4)cc32)C1 | KIT A829P | binding, competition with immobilised ligand | 1 µM | 100
Cc1c(NC(=O)c2cc(C(N)=O)nc3cc(F)ccc23)c(C(F)(F)F)nn1Cc1ccc(C(C)(C)C)cc1 | KIT D816H | cell-free assay, competition with immobilised ligand | 1 µM | 100
c1cncc(-c2cccc(Nc3nccc(NC4CCCCC4)n3)c2)c1 | KIT D816H | binding, competition with immobilised ligand | 10 µM | 13
COc1cnc(Nc2cccc(S(N)(=O)=O)c2)nc1N1CCN(c2ccccc2)C(=O)C1 | KIT V559D/V654A | binding, competition with immobilised ligand | 1 µM | 97
COc1ncc2cc3ccccc3nc2c1C#N | KIT V559D | cell-free assay, competition with immobilised ligand | 5 µM | 94
CN(C)c1nccc(-c2cnc3ncccn23)n1 | KIT | binding | 1 µM | 69
O=C(O)[C@H]1[C@H](Cn2nnc3ccccc3c2=O)CC[C@@H]1C(=O)c1ccc(OCCC2CCOCC2)cc1 | KIT D816H | cell-free assay, competition with immobilised ligand | 1 µM | 80
c1cnn2ncc(-c3ccnc(N4CCC45COC5)n3)c2c1 | KIT autoinhibited | binding | 1 µM | 56
Cn1cc(Cl)c2c(Oc3c(F)cc(Nc4cc(Cl)nc(N)n4)cc3F)ccnc21 | KIT A829P | cell-free assay, competition with immobilised ligand | 0.1 µM | 63
O=C(NCCCN1CCOCC1)c1ccc(Nc2nccc(-c3cc4ccccc4s3)n2)cc1 | KIT V559D/V654A | binding, competition with immobilised ligand | 1 µM | 56
Cc1cc(NC(=O)c2cccc(S(F)(F)(F)(F)F)c2)cc(-n2ccn3nc(-c4cccnc4)cc23)c1 | KIT A829P | cell-free assay, competition with immobilised ligand | 1 µM | 100
CC(C)(C)c1ccc(-c2nc(CBr)nn2-c2cccc(O)c2)cc1 | KIT D816V | cell-free assay, competition with immobilised ligand | 10 µM | 95
Nc1ncc2c(n1)-c1c([nH]c3ccc(C#CC4CC4)cc13)CCCC2 | KIT D816V | binding, competition with immobilised ligand | 1 µM | 100
O=C(Nc1cccnn1)N1CCC(=Cc2cccc(Oc3ccc(C(F)(F)F)cn3)c2)CC1 | KIT A829P | cell-free assay, competition with immobilised ligand | 1 µM | 96
CN(c1nccc(-c2cnn3ncccc23)n1)C1CC1 | KIT L576P | binding | 1 µM | 100
N#CC1(c2ccccn2)CCN(Cc2cc(C(=O)N3CCCC3)c(=O)n3ccccc23)CC1 | KIT A829P | cell-free assay, competition with immobilised ligand | 1 µM | 50
N[C@H]1CCN(c2nccc(-c3cnn4ncccc34)n2)C1 | Mast/stem cell growth factor receptor Kit (KIT, Homo sapiens, UniProt P10721, T670I/V559D) | binding | 1 µM | 100
O=C(NCCCN1CCOCC1)c1ccc(Nc2ncc(Cl)c(-c3ccc(Cl)s3)n2)cc1 | KIT V559D | binding, competition with immobilised ligand | 1 µM | 0.05
